Converted amounts (≈) assume the structure as drawn.
Experiments:
NCI-H187 = test: Cytotoxicity against human NCI-H187 cells by SRB assay; type: functional, cell-based
Method in brief: (§1)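 Colorimetric (Skehan) cytotoxicity assay on KB human epidermoid carcinoma, BC human breast cancer, NCI-H187 human small cell lung cancer, and Vero African green monkey kidney […] cells. Ellipticine served as the reference substance. Activity is expressed as IC50.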

Vero = test: Cytotoxicity against african green monkey Vero cells by SRB assay; type: cell-based; conditions: Chlorocebus sabaeus; method in brief: as §1
[1] = Cytotoxicity against human BC cells by SRB assay; type: functional, cell-based; method in brief: as §1
Plasmodium falciparum = test: Antimalarial activity against multidrug-resistant Plasmodium falciparum K1 after 42 hrs by [3H]hypoxanthine uptake; type: functional, organism-based
Method in brief: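 Microculture radioisotope method following Desjardins; growth of multidrug-resistant K1 parasites read as in vitro [3H]-hypoxanthine uptake. IC50 = concentration giving 50% reduction in parasite growth. Dihydroartemisinin run as standard.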

KB = test: Cytotoxicity against human KB cells by SRB assay; type: functional, cell-based; method in brief: as §1

Row | Compound | IC50 (NCI-H187) [µg/mL] | IC50 (Vero) [µg/mL] | IC50 [1] [µg/mL] | IC50 (Plasmodium falciparum) [µg/mL] | IC50 (KB) [µg/mL]
1 | CC1(C)C[C@@H]2CC3=CC(=O)[C@@](O)(CO)[C@@]3(C)[C@@H]2[C@H]1O [CONNATUSIN B] | > 20 | > 50 | > 20 | > 20 | > 20
2 | COc1ccc2c(c1)C(=O)CC(C)(C)O2 | > 20 | > 50 | > 20 | > 20 | > 20
3 | CC(C)=C[C@@H](O)C1=CC(=O)[C@@H]2O[C@@H]2C1=O [PANEPOXYDIONE] | 0.22 (≈ 1.06 µM) | 0.2 (≈ 0.961 µM) | 0.8 (≈ 3.84 µM) | 2.1 (≈ 10.1 µM) | 0.8 (≈ 3.84 µM)
4 | CC1=C(O)C(=O)[C@]2(O)C[C@H]3CC(C)(C)[C@H](O)[C@H]3[C@]12C [CONNATUSIN A] | > 20 | > 50 | > 20 | > 20 | > 20
5 | C=C1[C@@H](O)[C@H]2O[C@]23C[C@H]2CC(C)(C)[C@H](O)[C@H]2[C@]13C [HYPNOPHILIN 1] | 0.67 (≈ 2.68 µM) | 1.1 (≈ 4.39 µM) | > 20 | 3.1 (≈ 12.4 µM) | > 20
6 | CC(C)=C[C@H](O)C1=C[C@@H](O)[C@@H]2O[C@@H]2C1=O [PANEPOXYDONE] | 0.66 (≈ 3.14 µM) | 0.9 (≈ 4.28 µM) | 2.9 (≈ 13.8 µM) | 3.4 (≈ 16.2 µM) | 1.9 (≈ 9.04 µM)
7 | C[C@H]1[C@@H](O)O[C@@H]2O[C@@]3(C)CC[C@H]4[C@H](C)CC[C@@H]1[C@@]24OO3 [ARTENIMOL] |  |  |  | 0.0018 (≈ 0.00633 µM) | 
8 | C=C1C(=O)[C@H]2O[C@]23C[C@H]2CC(C)(C)[C@H](O)[C@H]2[C@]13C [HYPNOPHILIN] | > 20 | > 50 | > 20 | > 20 | > 20
9 | Cc1c2ccncc2c(C)c2c1[nH]c1ccccc12 [ELLIPTECINE] | 0.32 (≈ 1.3 µM) |  | 0.27 (≈ 1.1 µM) |  | 0.21 (≈ 0.853 µM)
